Paper PMC12040637 (Iranian Biomedical Journal, 2024)
In brackets after ≈: the same amount, converted by molar mass. Several values for one entry are separate records, joined by “and”; a condition that tells them apart may be missing. Identical values can stand only once.

How the values were obtained:
Hep G2 cells [1] = experiment: MTT cytotoxic assay; format: cell-based; settings: for IC50: Homo sapiens, HepG2, 24 h, read-out: Hep G2 cells IC50
In short: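 Hep G2 cells (Pasteur Institute of Iran) seeded at 10,000 cells/well and grown 24 h at 37 °C, 5% CO2. Extract and fractions were tested at 12.5–200 μg/mL for 24 h. MTT was then added for 4 h at 37 °C, and formazan was dissolved in DMSO and read at 570 nm. IC50 came from plots of growth inhibition against concentration; mean ± SD of triplicates.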

ORAC assay = format: biochemical; settings: Trolox equivalents
In short: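 Blank, Trolox standard or sample (20 µL) in 75 mM potassium phosphate buffer was plated in triplicate with 200 µL of 0.96 µM fluorescein and held at 37 °C for 20 min. AAPH was then added, and fluorescence decay (ex 485/em 538 nm) was recorded every 4.5 min for 2.5 h. Values were expressed as Trolox equivalents.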

Hep G2 cells [2] = experiment: CAA assay; format: cell-based; settings: Homo sapiens, HepG2, read-out: CAA IC50
In short: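 Hep G2 cells seeded at 6 × 10^4 cells/well overnight, then washed three times with PBS. Cells were incubated at 37 °C in treatment medium containing extract at various concentrations plus 25 µM DCFH-DA, then washed with PBS. AAPH was added, and fluorescence (ex 485/em 538 nm) was read every 5 min for 1 h at 37 °C. IC50 is the concentration scavenging 50% of AAPH radicals; quercetin was the standard; triplicates.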

NO radical scavenging = format: biochemical; settings: for NO scavenging ability percentage: 200 μg/mL, mean ± SD of triplicate
In short: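 Sodium nitroprusside (50 µL, 10 mmol) and 50 µL MeOH were added to 50 µL sample and incubated at 25 °C for 150 min. Then 100 µL Griess reagent was added for 5 min at room temperature, and absorbance was read at 542 nm. Blanks held sample, nitroprusside and MeOH without Griess reagent. Inhibition ratio was calculated from sample, blank and control absorbances; triplicate.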

protease = experiment: Determination of protease inhibition; format: biochemical; settings: casein 1%, 25 °C, 10 minutes
In short: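 Samples prepared at 1–300 µg/mL; 50 µL was combined with 200 µL of 50 mM phosphate buffer, then protease and 1% casein substrate were added. The mixture was incubated at 25 °C for 10 min and stopped with 10% trichloroacetic acid. After 21 min it was centrifuged at 895 ×g for 5 min, and supernatant absorbance was read at 280 nm. IC50 as mean ± SD of three replicates.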

[3] = ABTS radical cation scavenging assay; format: biochemical; settings: absorbance 734 nm after 15 minutes; mean ± SD of triplicate
In short: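 ABTS radical cation made by mixing aqueous ABTS diammonium salt with ammonium persulfate, then kept dark at room temperature for 16 h. It was diluted with ethanol to A734 0.70 ± 0.05. 200 µL radical solution was added to 20 µL of samples at a range of concentrations, and A734 was read after 15 min. IC50 reported as mean ± SD of three replicates.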

[4] = DPPH radical scavenging activity assay; format: biochemical; settings: 30 min at 37 °C, absorbance 517 nm; mean ± SD of triplicate
In short: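 20 µL of sample (6.25–3200 μg/mL solutions) mixed with 200 µL methanolic DPPH and kept dark at 37 °C for 30 min; absorbance read at 517 nm. Blanks held sample plus MeOH; controls held MeOH plus DPPH. Percent inhibition was calculated from control and blank absorbances. Quercetin was the standard; triplicate runs.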

FRAP assay = format: biochemical; settings: absorbance 593 nm; mean ± SD of triplicate
In short: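 FRAP reagent: 300 mM acetate buffer pH 3.6, 10 mM TPTZ in 40 mM HCl and 20 mM FeCl3·6H2O at 10:1:1, held dark at 37 °C for 10 min. 20 µL sample (6.25–3200 μg/mL solutions) was added to 180 µL pre-warmed reagent; controls held MeOH. Absorbance was read at 593 nm, and the FRAP value was calculated against the control; triplicate analysis.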

SMILES	Hep G2 cells IC50 (Hep G2 cells [1]; MTT, 24 h treatment, mean ± SD) [µg/mL]	ORAC TE (ORAC assay) [TE]	IC50 (Hep G2 cells [2]) [µg/mL]	NO scavenging ability percentage (NO radical scavenging)	NO scavenging ability percentage (NO radical scavenging; listed as oleanolic acid) [%]	Protease inhibition IC50 (protease) [µg/mL]	ABTS IC50 [3] [µg/mL]	IC50 (Hep G2 cells [1]) [µg/mL]	cytotoxic effect on the Hep G2 cell line (in words) (Hep G2 cells [1]; MTT)	DPPH IC50 [4] [µg/mL]	FRAP IC50 (FRAP assay) [µg/mL]	ORAC TE (ORAC assay; listed as rosmarinic acid) [TE]	NO scavenging (NO radical scavenging) [µg/mL]	NO scavenging ability percentage (NO radical scavenging; listed as ursolic acid) [%]
N.N.[Cl][Pt][Cl] [Cisplatin, reference compound]	12.65 ± 0.78	–	–	–	–	–	–	–	–	–	–	–	–	–
CC1(C)CC[C@]2(C(=O)O)CC[C@]3(C)C(=CC[C@@H]4[C@@]5(C)CC[C@H](O)C(C)(C)[C@@H]5CC[C@]43C)[C@@H]2C1 [Oleanolic acid]	–	0.46	> 200	48.82 ± 0.91%	48.82	28.0 ± 0.2	>2000	123 ± 8.84 (≈ 270 µM)	low antiproliferative effect	>2000	198.86 ± 1.49	–	–	–
O=c1c(O)c(-c2ccc(O)c(O)c2)oc2cc(O)cc(O)c12 [Quercetin, quercetin, reference compound]	–	1.06	38.9 ± 0.87 (≈ 129 µM)	89.96 ± 0.01%	–	–	26.35 ± 0.03	–	–	26.51 ± 0.06	18.53 ± 0.12	–	–	–
O=C(/C=C/c1ccc(O)c(O)c1)O[C@H](Cc1ccc(O)c(O)c1)C(=O)O [Rosmarinic acid]	–	0.60	171 (≈ 475 µM)	71.44 ± 0.37% and 71.44 ± 1.04%	–	17.0 ± 0.3	39.52 ± 0.72	47.8 ± 5.87 (≈ 133 µM)	–	28.39 ± 0.75	31.87 ± 0.67	0.6	71.44 ± 1.04	–
C[C@@H]1O[C@@H](OC[C@H]2O[C@@H](Oc3c(-c4ccc(O)c(O)c4)oc4cc(O)cc(O)c4c3=O)[C@H](O)[C@@H](O)[C@@H]2O)[C@H](O)[C@H](O)[C@H]1O [Rutin, Quercetin-3-O-rutoside]	–	0.83	> 200	81.30 ± 0.37%	–	22.4 ± 0.1	87.31 ± 0.68	63.9 ± 0.96 (≈ 105 µM)	–	33.48 ± 0.52	42.62 ± 0.86	–	–	–
C[C@H]1[C@H](C)CC[C@]2(C(=O)O)CC[C@]3(C)C(=CC[C@@H]4[C@@]5(C)CC[C@H](O)C(C)(C)[C@@H]5CC[C@]43C)[C@H]12 [Ursolic acid]	–	0.31	184 ± 9.25 (≈ 402 µM)	55.52 ± 0.43%	–	24.5 ± 0.1	>2000	> 200	–	>2000	298.51 ± 1.76	–	–	55.52
